# HGIII-sPLA2 inh: Inhibits HGIII-sPLA2 liposome hydrolysis, primary screen; AID 743126; Q9NZ20; QFRET BODIPY PC-A2 liposome hydrolysis, fluorescence; hit rate 0.56% among 370,000; inhibition, % at 12.2 µM;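 active means inhibition above mean plus 3 SD of compounds lying within the high and low control bounds, cut at about 19% in these data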;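 further: 0% = median of test compound wells and 100% = no enzyme DMSO wells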
# PLCb3 inh: PLC-beta3 (human) inhibition, primary screen. Q01970. Purified PLC-beta3, fluorogenic substrate, fluorescence. inhibition, % at 12.2 µM. hit rate 0.18% among 370,000. AID 720704; in the data active means inhibition above about 11%;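 further: 0% = median of compound wells on plate and 100% = full blocker control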
# proCasp3 act: procaspase-3 (human) activation; P42574; recombinant procaspase-3 D3A, Ac-DEVD-pNA absorbance 405 nm; activation, % at 8.5 µM; hit rate 0.11% among 330,000; AID 463141;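 active means activation above the mean of all tested compounds plus 3 SD, cut at about 21% in these data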;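 further: 0% = DMSO alone and 100% = DMSO wells spiked with extra 5 µM PC-3 D3A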
#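 Assay system – Procaspase-3 D3A mutant, all three cleavage aspartates alanine · Controls – DMSO-only low control, 5 µM PC-3 D3A high control · Schedule – 1 h compound preincubation, 2 h substrate hydrolysis at 25 °C · Signal – 405 nm absorbance of p-nitroaniline, reads at 0 and 120 min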
# PLCg1 inh: blocks human PLC-gamma1 enzyme activity. hit rate 0.84% among 370,000. inhibition, % at 12.2 µM. purified PLC-gamma1, fluorogenic substrate, fluorescence; in the data active means inhibition above about 9.5%
# procasp7 counter: activates human procaspase-7, counter-screen for procaspase-3 activators. P55210. recombinant procaspase-7, Ac-DEVD-pNA absorbance 405 nm; D23A/D198A/D206A triple mutant, cannot self-cleave; scale: DMSO 0, 5 µM enzyme 100. activation, % at 8.5 µM. hit rate 0.093% among 330,000;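 active means percent activation above the screen-wide mean plus 3 SD, cut at about 25% in these data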
#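 Assay system: Uncleavable procaspase-7 mutant enzyme; Input: 2 µM procaspase-7 mutant as dispensed; Also added: DEVD-pNA substrate; Medium: Zinc-free HEPES pH 7.4 with 300 mM NaCl, 0.01% Triton X-100; Timing: 1 h compound preincubation, 2 h substrate cleavage, 25 °C; Measured by: Epi-absorbance of released pNA at 405 nm, two timepoints.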
# Arr AP2 block: human beta-arrestin and AP2 interaction inhibition; AID 504490; inhibition, % at 10 µM; FITC-arrestin peptide / GST-AP2 beads, flow cytometry; AP2 beta2 appendage carries R879A mutation; hit rate 0.31% among 340,000;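 active means inhibition above a set limit, near 3 SD of compounds lacking own fluorescence, cut at about 54% in these data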;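 further: plate controls were DMSO wells for no effect and 5 µM unlabelled arrestin peptide for full effect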
#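 System: GST-AP2 R879A glutathione beads | Also added: FITC-arrestin peptide, 50 nM | Times: 12 min plus 1 h, RT | Signal: Bead flow cytometry, FITC channel | Buffer or medium: PBS with 0.05% Tween 20 and 0.1% BSA | Read-out basis: Percent drop in bead-associated FITC signal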
# Arr-AP2 CP1: blocks beta-arrestin peptide binding to human AP2. inhibition, % at 10 µM. GST-AP2 beads, FITC arrestin peptide binding, flow cytometry; GST-fused beta2-adaptin appendage, R879A mutant. AID 504908. hit rate 2% among 1,300. shares compounds with Arr AP2 block;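 active means inhibition above a set limit, roughly 3 SD of non-fluorescent compound noise, cut at about 38% in these data; inactive means inhibition at or below that limit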;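 further: loss of bead fluorescence from 50 nM FITC arrestin peptide bound to appendage; 0% = negative control wells and 100% = excess unlabelled arrestin peptide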
# Target sequence (P63010 whole entry, looked up, the tested form may be a part, one chain of several): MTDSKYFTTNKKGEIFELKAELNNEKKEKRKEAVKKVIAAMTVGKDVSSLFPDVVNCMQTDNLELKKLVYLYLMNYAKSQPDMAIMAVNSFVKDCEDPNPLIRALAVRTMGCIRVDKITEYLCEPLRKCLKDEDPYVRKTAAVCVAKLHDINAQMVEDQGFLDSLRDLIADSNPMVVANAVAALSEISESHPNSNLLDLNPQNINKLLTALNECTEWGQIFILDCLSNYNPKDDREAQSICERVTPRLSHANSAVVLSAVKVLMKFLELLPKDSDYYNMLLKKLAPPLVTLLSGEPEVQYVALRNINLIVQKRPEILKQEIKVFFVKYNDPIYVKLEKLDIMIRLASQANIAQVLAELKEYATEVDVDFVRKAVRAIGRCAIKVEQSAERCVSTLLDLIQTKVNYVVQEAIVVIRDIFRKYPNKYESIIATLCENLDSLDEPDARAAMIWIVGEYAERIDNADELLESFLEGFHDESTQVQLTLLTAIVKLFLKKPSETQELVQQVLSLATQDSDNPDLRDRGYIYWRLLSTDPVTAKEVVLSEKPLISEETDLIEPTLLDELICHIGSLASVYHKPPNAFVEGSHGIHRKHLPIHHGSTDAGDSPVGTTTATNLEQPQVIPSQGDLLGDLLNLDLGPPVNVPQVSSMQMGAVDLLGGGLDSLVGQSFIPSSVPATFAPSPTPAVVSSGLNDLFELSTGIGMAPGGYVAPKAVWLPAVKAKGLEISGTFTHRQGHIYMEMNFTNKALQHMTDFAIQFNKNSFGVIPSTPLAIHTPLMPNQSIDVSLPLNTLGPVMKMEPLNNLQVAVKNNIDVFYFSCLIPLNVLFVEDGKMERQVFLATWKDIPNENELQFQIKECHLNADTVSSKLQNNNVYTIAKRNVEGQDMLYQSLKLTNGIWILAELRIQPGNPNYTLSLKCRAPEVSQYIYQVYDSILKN
# GST GSH counter: GST-GSH bead binding interference, counter-screen | hit rate 2% among 1,300 | inhibition, % at 10 µM | GST-fluorescein binding to GSH beads, fluorescence | AID 588338 | shares compounds with Arr AP2 block;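 active means inhibition above 50%, about 3 SD of the inhibition seen with non-fluorescent compounds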;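 further: fluorescein maleimide labelled GST captured on 4 micron glutathione beads; higher means more loss of bead fluorescence from quenching or blocked binding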
# * = called active by the depositor; i = inactive; . = no result given. Most compounds without a hit are left out; they make up all but 1.9% or so of the library.
SMILES,HGIII-sPLA2 inh,PLCb3 inh,proCasp3 act,PLCg1 inh,procasp7 counter,Arr AP2 block,Arr-AP2 CP1,GST GSH counter
CCCC[C@H]1C2CC(OC(=O)Nc3ccccc3Cl)C(C2)[C@H]2CCCCN21 (stereo partly drawn),13.2,-1.7,.,-0.4,.,.,.,.
COc1ccc(/C=C/S(=O)(=O)NCc2ccccc2)cc1OC,-3.1,0.9,3.9,0.2,4.1,17.4,.,.
CCOC(=O)C1=C(COC(=O)COc2ccccc2C=O)NC(=O)NC1C (stereo not drawn),-6.3,-18.7,7.2,-11.1,0.7,10.2,.,.
CC(C)(C)c1ccc(C(=O)Nc2ccc([N+](=O)[O-])cn2)cc1,1.0,2.4,-1.1,1.8,4.0,5.0,.,.
Cc1ccc2nc(-c3ccc(NC(=O)CSc4nnc(Cc5cccs5)n4C)cc3)sc2c1,-17.5,-228.9,.,-179.7,.,.,.,.
Cc1c(C(=O)c2ccc(F)cc2F)c2ccccn2c1CCC#N,0.8,-397.4,-18.1,-264.9,-33.5,61.8*,2.8,-4.6
COc1ccccc1C(O)P(=O)(OC1CCCCC1)OC1CCCCC1 (stereo not drawn),-2.6,-4.3,13.4,0.7,0.5,54.7*,-8.7,-3.9
O=C1N/C(=C/c2cccn2-c2ccc(F)cc2)C(=O)N1Cc1ccccc1F,-0.7,-5.7,-0.3,-5.7,-8.5,105.2*,7.8,1.8
Cn1ccc(C(=O)OCC(=O)Nc2cccc3ccccc23)n1,2.4,-4.3,-0.5,2.9,10.5,59.4*,-5.8,-4.4
O=C(Nc1ccc(F)cc1)Nc1cnccn1,7.8,-5.7,-3.7,-1.6,8.1,4.1,2.1,-5.1
Cc1cccc(/C=N/n2c(-c3ccccc3)n[nH]c2=S)c1O,3.0,-8.9,-12.5,-0.2,-18.4,30.5,.,.
CCOc1ccc(NC(=O)c2ccc(NC(=O)COC(=O)Cc3ccc(OC)cc3)cc2)cc1,-5.8,1.6,-0.6,0.4,7.8,55.0*,4.8,-5.2
Cc1cc(C)c2c(N)c(C(=O)N/N=C/c3cccnc3)sc2n1,1.3,-73.7,-4.6,-48.6,5.3,10.8,.,.
CC(=O)c1ccc(N2CCN(C(=O)c3ccc(S(=O)(=O)NCc4ccco4)cc3)CC2)cc1,-7.4,-5.1,7.5,-3.1,5.5,-8.6,3.2,-4.8
O=C(Nc1ccc(F)cc1)N(CCCN1CCOCC1)Cc1cc2cc3c(cc2[nH]c1=O)OCCO3,2.1,-20.0,4.8,-10.4,9.5,12.0,.,.
COc1ccc(OC)c(NC(=O)Nc2cnccn2)c1,-0.1,-7.0,.,0.1,.,56.0*,7.4,4.0
CCNS(=O)(=O)c1ccc(CCC(=O)Nc2ccc3c(c2)OCO3)cc1,-1.4,0.5,7.1,2.1,8.7,-1.2,.,.
COC(=O)CSc1nc(SCc2ccc(C)cc2)nc2c1CCCC2,-8.9,1.8,11.4,2.9,4.2,99.4*,-7.2,6.3
COc1ccccc1CCNC(=O)C1CCC(=O)N(Cc2ccccc2OC)C1 (stereo not drawn),8.6,-8.6,-8.0,0.1,2.6,66.3*,8.7,-2.9
NC(=O)SCC(=O)Nc1cccc(Cl)c1,1.0,4.9,-13.2,5.1,3.5,81.8*,19.1,10.1
COC(=O)Cc1c(C)c2ccc(O)c(CN3CCCC(C)C3)c2oc1=O (stereo not drawn),0.9,i,4.0,i,9.0,104.9*,-3.2,-4.3
COc1cccc(NC(=O)COc2coc(CN3CCc4ccccc4C3)cc2=O)c1,-10.6,-4.5,1.5,1.0,-1.3,59.3*,19.6,-1.2
CC(C)C[C@H]1CN(CCCC[C@@H]2CNC(=O)C(=O)N2CCc2ccccc2)C(=O)C(=O)N1CCc1ccc(O)cc1,-7.5,2.1,.,2.1,.,.,.,.
COC(=O)[C@]12C[C@H](CC(=O)NCc3cccc(C(F)(F)F)c3)C(=O)N(Cc3cccc4ccccc34)C1=C[C@H](C(C)C)O[C@@H]2C1CC1,-17.8,1.3,.,-1.1,.,.,.,.
CCN(CC(=O)Nc1ccc(OC)cc1)C(=O)Cc1cccs1,0.6,-11.3,1.0,-5.3,-0.6,55.5*,-2.7,-4.5
SMILES,HGIII-sPLA2 inh,PLCb3 inh,proCasp3 act,PLCg1 inh,procasp7 counter,Arr AP2 block,Arr-AP2 CP1,GST GSH counter
COC(=O)c1ccc(N/C(=N/S(=O)(=O)c2ccccc2)c2ccccc2)cc1,-12.3,1.4,6.7,1.0,7.2,-4.9,.,.
CCCNC(=O)COC(=O)C1CCN(S(=O)(=O)c2ccc3c(c2)OCCO3)CC1,-3.2,0.1,0.2,0.7,-3.3,-3.8,.,.
O=[N+]([O-])c1ccc(CNc2cccc(Cl)c2)s1,2.9,-5.4,-7.9,0.3,4.1,60.4*,-7.2,1.1
COc1cc(-c2c(C(C)=O)c(C)nc3c2C(=O)c2ccccc2-3)cc(OC)c1OC,-0.7,-0.1,.,1.7,.,59.2*,5.7,-1.6
Cc1c(C(=O)NC(C)c2ccccn2)oc2c(Cl)cccc12 (stereo not drawn),-6.5,-1.4,.,0.2,.,73.7*,-10.8,-9.9
O=C(Nc1ccccc1F)O[C@@H]1CC[C@@]23CCCN2C(=O)CCC[C@H]3C1,-1.0,1.4,.,-3.6,.,.,.,.
O=C(O)c1csc(-c2cccs2)n1,-0.9,-5.4,-2.5,1.7,-4.0,10.7,.,.
Cc1csc2nc(CSc3nc4ccccc4o3)cn12,-5.9,0.3,-8.9,0.4,-3.5,-2.4,.,.
O=C1NC(=O)C2(CCOc3ccc(F)cc32)N1 (stereo not drawn),5.2,1.2,.,-1.5,.,.,.,.
CCOC(=O)c1cnn(Cc2ccccc2)c1N,-0.3,3.4,2.3,0.0,0.4,2.5,.,.
COc1ccc(Cn2ccc3ccc(-c4ccc5ccn(Cc6ccccc6)c5c4)cc32)cc1,11.4,-106.7,.,-80.6,.,.,.,.
COc1ccc(C(=O)N2CCCc3ccccc32)cc1Br,-2.1,-4.8,6.5,-0.5,-4.4,2.3,.,.
COc1cccc(C(=O)NCCCn2ccnc2)c1,0.6,0.9,-3.8,4.1,7.2,30.1,.,.
Cc1cc(N/N=C/c2ccncc2)nc2ccccc12,1.6,-7.9,.,-3.9,.,27.0,.,.
Oc1c(C=C2N=c3ccccc3=N2)sc(=S)n1-c1ccc(F)cc1,7.5,-12.3,-9.7,-10.8,-25.2,17.5,.,.
Cc1ccc(-c2nc3ccccc3n2C(C(=O)NC(C)(C)C)C2CC2)cc1 (stereo not drawn),1.8,0.6,.,-0.6,.,.,.,.
Cc1c(C(=O)Nc2ccc(C(=O)O)cc2)cnn1C,-1.7,-1.6,-4.6,1.8,5.0,58.0*,-6.5,-0.9

# Screening results as filed in PubChem.
